High-throughput results as filed in PubChem.
A selection: hits, their analogues and other compounds. The true share with any hit is near 1.5%.
M4 PAM: positive allosteric modulators of human muscarinic M4 receptor | P08173 | CHO-K1 hM4/Gqi5, Fluo-8 calcium fluorescence, ACh EC20; 0% = ACh EC20, 100% = maximal ACh | activation, % at 3 µM | 360,000 compounds, 0.4% hits;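 active = activation above its plate's cutoff, the mean activation of sample wells plus 3 SD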
M4 ag: CHRM4 agonism in calcium assay. AID 624127. activation, % at 3 µM. CHO-K1 hM4/Gqi5, Fluo-8 calcium fluorescence; vehicle 0%, full acetylcholine response 100%. 360,000 compounds, 0.14% hits;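 active = activation above the run mean over all test wells plus 3 SD, cut at about 32% in these data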;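 note: peak over basal fluorescence ratio per well then scaled between controls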
V1aR counter: activates human V1a receptor in oxytocin agonist counter-screen | CHO-V1R cells, Fluo-8 calcium fluorescence, agonist mode; 0% DMSO, 100% 3 nM vasopressin | activation, % at 3 µM | 320,000 compounds, 0.25% hits | AID 2797;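 active = activation above the mean activation of all tested compounds plus 3 SD, per screening run, cut at about 20% in these data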;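 note: signal is peak over basal fluorescence ratio across a 100 second FLIPR read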
OXTR potentiate: potentiates the human oxytocin receptor response. P30559. CHO-OTR cells, Fluo-8 calcium fluorescence, potentiator mode; 0% = oxytocin EC15, 100% = EC100. activation, % at 3 µM. 320,000 compounds, 0.061% hits. AID 2445;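 active = activation above that plate's cutoff, the mean activation of tested compounds plus 3 SD, cut at about 6.6% in these data, passing the limit was not always enough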
Target sequence (P30559 whole entry, looked up): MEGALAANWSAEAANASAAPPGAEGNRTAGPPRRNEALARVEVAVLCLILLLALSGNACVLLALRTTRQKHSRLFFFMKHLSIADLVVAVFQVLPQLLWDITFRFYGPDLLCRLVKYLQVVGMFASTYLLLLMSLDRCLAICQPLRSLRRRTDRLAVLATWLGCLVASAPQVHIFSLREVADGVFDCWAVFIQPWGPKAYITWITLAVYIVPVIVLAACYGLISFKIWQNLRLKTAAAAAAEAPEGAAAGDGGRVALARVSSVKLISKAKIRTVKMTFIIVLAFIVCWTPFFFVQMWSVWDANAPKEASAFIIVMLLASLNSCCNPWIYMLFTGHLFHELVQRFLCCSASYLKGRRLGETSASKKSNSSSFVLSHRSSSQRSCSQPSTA
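assay system = CHO-OTR cells, human receptor | schedule = compound 6 min at room temperature before oxytocin, 100 s read | detection = Fluo-8 intracellular calcium fluorescence, ex 470-495, em 515-575 nm | evaluation = normalized max/min fluorescence ratio, % activation | control set = EC15 oxytocin alone as 0%, 75 nM oxytocin (EC100) as 100%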
M4 antag: blocks acetylcholine activation of human M4 receptor; P08173; CHO-hM4 cells, ACh EC80, Fluo-8 calcium fluorescence; inhibition, % at 3 µM; 360,000 compounds, 0.73% hits; AID 624125;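 active = inhibition above its plate's cutoff, the mean inhibition of sample wells plus 3 SD, cut at about 27% in these data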
OXTR agonist: agonists of human oxytocin receptor; activation, % at 3 µM; 320,000 compounds, 0.32% hits; P30559; AID 2435; CHO-OTR cells, Fluo-8 calcium fluorescence; normalized: DMSO 0%, oxytocin 100%;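 active = activation above the mean of all tested compounds plus 3 SD, cutoff set per screening run, cut at about 20% in these data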;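 note: peak over basal fluorescence ratio from a 100 s FLIPR kinetic read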
Of the large screens only hits and unclear results are named; the others gave an inactive call.

CCN1CCN(CCNC(=O)c2ccc(/C=C3/Sc4ccccc4N(Cc4ccccc4C)C3=O)cc2)CC1	M4 ag 33.1 (no result: V1aR counter, OXTR potentiate, OXTR agonist)
CO[C@H]1CN(C)C(=O)c2cc(NC(=O)c3cc(C)on3)ccc2OC[C@@H](C)N(C(=O)C2CC2)C[C@H]1C	none (no result: V1aR counter, OXTR potentiate, OXTR agonist)
COc1cc(NC(=O)CCCl)cc(-n2cnnn2)c1	none
c1ccc(OCCOCCN2CCN(C(c3ccccc3)c3ccccc3)CC2)cc1	M4 antag 86.4
CCOC(=O)c1c(C)n(-c2ccc(C)cc2)c2ccc(OCC(O)CNCCCO)cc12 (stereo unspecified)	none
CCCCNC(=O)c1nc(-c2cccs2)oc1-c1ccc(Cl)cc1	none (no result: V1aR counter, OXTR potentiate, OXTR agonist)
CC(CCc1ccc(O)cc1)NC(c1ccccc1)c1ccc(Cl)cc1 (stereo unspecified)	none
Cc1ccccc1C(=O)NCC(=O)NNC(=O)CCN1CCN(c2ccccc2)CC1	none
CC(=O)Nc1ccc(Nc2c3c4c(cccc4n(C)c2=O)C(=O)c2ccccc2-3)cc1	none
CCCS(=O)(=O)NC(=O)C1(C)CCCN(C(=O)C2(c3ccc(Cl)cc3)CCCC2)C1 (stereo unspecified)	none (no result: V1aR counter, OXTR potentiate, OXTR agonist)
O=C(Cn1ncc2c([nH]c3ccccc32)c1=O)Nc1ccc(CN2CCCCC2)cc1	none
CN1OC[C@@H]2CN(Cc3ccccc3)[C@H](c3cccc(Oc4ccccc4)c3)C[C@@H]21	none (no result: V1aR counter, OXTR potentiate, OXTR agonist)
CSCCC(NC(=O)OC(C)(C)C)C(=O)NC(CC(C)C)C(N)=O (stereo unspecified)	M4 PAM 35.8
O=C1NC[C@H](CCCCN2C[C@H](Cc3ccc(O)cc3)N(CCC3CCCCC3)C(=O)C2=O)N(CC2CCCCC2)C1=O	none (no result: V1aR counter, OXTR potentiate, OXTR agonist)
COc1cccc(CNC(=O)CCN2C(=O)[C@@H]3Cc4ccccc4CN3C2=O)c1	M4 PAM 20
O=C1NC[C@@H](CCCCN2C[C@H](Cc3ccc(O)cc3)N(CC3CCCCC3)C(=O)C2=O)N(CCC2CCCCC2)C1=O	M4 ag 71.5 (no result: V1aR counter, OXTR potentiate, OXTR agonist)
CC(=O)C1CCC2C3C=CC4=CC(=O)CCC4(C)C3CCC12C (stereo unspecified)	none (no result: V1aR counter, OXTR potentiate, OXTR agonist)
CCN(CC)CCC#CC1(O)c2ccccc2-c2ccccc21	M4 antag 73
CC1(C)CC2(C)OC2C2(C1)N=NC(=Nc1ccccc1)O2 (stereo unspecified)	none (no result: V1aR counter, OXTR potentiate, OXTR agonist)
CCC(C)[C@H](NC(=O)N1CC(=O)Nc2ccccc21)C(=O)N1CCC[C@H]1C(=O)O (stereo partly specified)	M4 antag 101.2
COc1ccc(C(C)=O)cc1CSc1nc2cc(C(=O)O)ccc2c(=O)n1Cc1ccccc1	M4 antag 28.4
CCc1nc2ccc(C(=O)NCc3ccc(OC)cc3)cn2c1N(C)Cc1ccc(OC)cc1	none (no result: V1aR counter, OXTR potentiate, OXTR agonist)
COc1ccc(CCNC(=O)CCCCC(=O)NCCc2ccc(OC)cc2)cc1	none
CCCCN(C)CCCNC(=O)C1CCC(CNS(=O)(=O)c2c(C)cc(C)cc2C)CC1 (stereo unspecified)	none
O=C(c1cccc(Cl)c1)C1CCCN(Cc2ccc(N3CCNC3=O)cc2)C1 (stereo unspecified)	M4 antag 29
N#C/C(=C\c1ccc(N2CCOCC2)o1)C(=O)Nc1ccc(O)cc1	V1aR counter 29, OXTR agonist 20
COc1ccccc1Cn1c(C)c(C(=O)NCc2ccc(C#N)cc2)sc1=O	M4 ag 37 (no result: V1aR counter, OXTR potentiate, OXTR agonist)
CSC(=Nc1ccccc1)N=C(SCc1ccccc1)N(C)C	M4 antag 46 (no result: V1aR counter, OXTR potentiate, OXTR agonist)
C[C@]1(CC/C(=C/CO)CO)[C@H](C=O)CC[C@@]23COC(=O)C2=CCC[C@@H]31	none (no result: V1aR counter, OXTR potentiate, OXTR agonist)
Cc1ccc(C)c(S(=O)(=O)NCc2ccc(C(=O)N3CCOCC3)cc2)c1	none
COC(C/C=C/C(=O)COCc1ccccc1)OC	none (no result: V1aR counter, OXTR potentiate, OXTR agonist)
COc1ccccc1N1N=C(c2ccc([N+](=O)[O-])cc2)CC1c1ccccc1 (stereo unspecified)	V1aR counter 28, OXTR agonist 30
COc1cc(C2C=C(C34CC5CC(CC(C5)C3)C4)NC(=S)N2)cc(OC)c1OC (stereo unspecified)	none
Cc1c(CC(=O)O)c(=O)oc2c(C)c3occ(-c4ccccc4)c3cc12	M4 antag 45.9
O=C1CCCCC1Nc1ccc(Br)cc1 (stereo unspecified)	none (no result: V1aR counter, OXTR potentiate, OXTR agonist)
CC(OCCN1CCCC1)(c1ccc(F)cc1)c1ccc(F)cc1	M4 antag 47
CC(C)N(C)c1ncnc2c1ncn2[C@H]1CN(Cc2ccc(-c3ccccc3)cc2)C[C@@H](CO)O1	none (no result: V1aR counter, OXTR potentiate, OXTR agonist)
COCCN(C(=O)CCl)C(C(=O)NC1CCCCC1)c1ccccc1C (stereo unspecified)	none
CC(C)c1ccccc1OCCCCN1CCCCC1	none
Nc1[nH]ncc1N=Nc1ccc(Cl)cc1	none
COCC1CCCC1OS(N)(=O)=O (stereo unspecified)	none
Cc1nc2nc(SCC(=O)NCCCN3CCCCCC3)nn2c(C)c1Cc1ccccc1Cl	M4 antag 51.1
O=C(Nc1c[nH]c(=O)[nH]c1=O)c1cccc(F)c1	none
CN(C)c1ccc(/C=C/C(=O)c2cccc(Br)c2)cc1	M4 ag 349.2, V1aR counter 154.7, M4 antag 63.1, OXTR agonist 94.4
COc1ccc(C(=O)NCc2ccc3c(c2)cc(C)n3C)cc1OC	none
CC(C)OC(=O)n1c(=S)oc2ccccc21	none
Nc1ccccc1C(=O)N/N=C1\C2CN3CCN(C2)CC1(c1ccccc1)C3	OXTR potentiate 14.2
O=C(CN1C(=O)NC2(CCCCC2)C1=O)Nc1ccc2c(c1)OCCCO2	none
C/C(=N\NC(=O)c1cc(-c2cccc(OC(C)C)c2)nc2ccccc12)c1cccnc1	none (no result: V1aR counter, OXTR potentiate, OXTR agonist)
CCN(CC)CCN1C(=O)C(=O)/C(=C(/O)c2c(C)[nH]c(C(=O)OC)c2C)C1c1ccccc1 (stereo unspecified)	M4 PAM 29.5
CC1Oc2ccccc2N(CC(=O)N2CCCCC2)C1=O (stereo unspecified)	M4 PAM 17
Cc1ccccc1C(=O)O/N=C(\c1ccccc1)c1ccccn1	M4 PAM 21.9
Cc1cc2c3c([nH]c2cc1S(=O)(=O)NCc1ccc(CN2CCCCCC2)o1)CCCC3=O	M4 antag 68
CC(=O)c1cc2cccc(OC3(C)CCN(Cc4ccc5ccccc5c4)C3)c2o1 (stereo unspecified)	none (no result: V1aR counter, OXTR potentiate, OXTR agonist)
CCN(CC)c1ccc(C(=C2C=CC(=[N+](CC)CC)C=C2)c2ccccc2)cc1	M4 ag 66, M4 antag 99 (no result: V1aR counter, OXTR potentiate, OXTR agonist)
CCn1c(C)c(C(C)=O)c(N2CCCC2)nc1=S	M4 antag 36.6
O=C(NCc1ccncc1)c1cccc(Cn2cc(Br)cn2)c1	M4 antag 82
COc1ccccc1Cc1nc(-c2ccncc2)no1	none
CCCCC(=O)Nc1ccc2c(c1)nc1n2CCOC1	none
CN(C(=O)CCNC(=O)Cn1cnc2ccccc2c1=O)c1ccc(Br)cc1	none
Cc1cccc(C)c1NC(=O)[C@@]1(CC(=O)O)CC(/C=C/c2ccccc2)=NO1	M4 PAM 14 (no result: V1aR counter, OXTR potentiate, OXTR agonist)
COc1ccc2c(c1)C=C(CN1CCC(CO)(CCc3ccccc3)CC1)CO2	none
